# Sampled rows, rich in hits. Any-hit rate of the full collection: about 1.9%.
# T cell modulator: T cell immune modulators affecting CD8 T cell-vesicle binding; 2C CD8+ T cell-vesicle binding, flow cytometry; active compounds read low; response (vesicle binding), % at 7 µM; 0.068% of 330,000 active; AID 2052;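 active means response, share of CD8 T cells binding vesicles, and their 90th percentile fluorescence all below set limits, cut at about 80% in these data, passing the limit was not always enough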;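 further: values below 100% mean blocked vesicle binding to the CD8+ T cells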
#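 Benchmarks: naked versus QL9-loaded vesicles / Assay system: purified 2C TCR transgenic mouse naive CD8+ T cells / Technique: high-throughput flow cytometry with anti-B7-1 and anti-CD8 staining / Timing: Cell–vesicle co-incubation 1.5 h at 37 °C, staining 20 min on ice / Read-out: percent CD8+ FL2 mean versus row control / Probe or stimulus: QL9-loaded Drosophila micro-vesicles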
# proKLK7 act: activates the human kallikrein-7 zymogen; P49862; purified proKLK7, EDANS-DABCYL substrate fluorescence; 100% is mature enzyme control, 0% vehicle; activation, % at 7 µM; 0.9% of 370,000 active; AID 652039;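 active means activation above the mean of all tested compounds plus 3 SD, computed per campaign excluding outliers beyond control limits, cut at about 13% in these data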
# MIN6 prolif: MIN6 beta-cell proliferation induction; proliferation, % at 10 µM; 0.29% of 330,000 active; AID 2380; MIN6 cells proliferation, ATPlite luminescence, 48 h; cells starved in 0.2% serum; 100% = growth in 10% serum;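 active means compounds whose signal lies at least 3.5 SD above the mean of all wells on their plate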;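 further: 0% = DMSO-treated cells in low-serum medium and 100% = 10% serum control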
# Rce1 inh: yeast Ras-converting enzyme inhibition. Q03530. yeast membranes, quenched prenylated peptide cleavage fluorescence. calls only. 0.27% of 290,000 active. AID 2563;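 active means fall in fluorescence gain of 50% or more versus controls, with final raw signal at or below 3038400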;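 further: plate controls were neutral control wells for no effect and wells lacking membranes for full effect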
# Target sequence (Q03530 whole entry, looked up): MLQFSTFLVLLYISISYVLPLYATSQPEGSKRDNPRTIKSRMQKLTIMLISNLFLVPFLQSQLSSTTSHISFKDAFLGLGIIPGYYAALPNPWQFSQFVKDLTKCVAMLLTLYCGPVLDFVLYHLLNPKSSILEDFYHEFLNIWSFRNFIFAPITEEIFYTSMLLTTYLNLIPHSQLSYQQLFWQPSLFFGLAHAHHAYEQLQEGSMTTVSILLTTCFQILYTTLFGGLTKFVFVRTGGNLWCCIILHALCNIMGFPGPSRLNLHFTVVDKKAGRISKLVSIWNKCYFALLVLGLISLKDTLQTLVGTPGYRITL
# CR mimetic SO: lowers age-related superoxide in aged yeast cells | S. cerevisiae aged cells, superoxide DHE fluorescence; active compounds read low | superoxide response (% of plate mean), % at 10 µM | 0.18% of 330,000 active | AID 2690;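 active means superoxide response under a set limit, about three screen SD below normal, cut at about 65% in these data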;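 further: yeast aged for seven days with compound at 30 °C before DHE staining; 100% = average MFI of all compound-treated wells on the plate with controls excluded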
# V-ATPase pHluor: yeast V-ATPase proton transport regulation by pHLuorin | 0.37% of 350,000 active | response, % at 10 µM | S. cerevisiae, pHLuorin cytosolic pH fluorescence; in the data active means response mostly above about 7.3%, no sharp cut-off; inactive means mostly below about 5.4%; further: actives read high
# KLK7 act conf: proKLK7 activation, confirmation; activation, % at 7 µM; shares compounds with proKLK7 act; AID 686949; 68% of 3,200 active; purified proKLK7, EDANS-DABCYL substrate fluorescence; scaled: vehicle 0, mature enzyme 100;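 active means activation, as change over the incubation, above the mean of all tested compounds plus 3 SD, cut at about 13% in these data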
# EDANS-DABCYL int: counter-screen for kallikrein-7 activators: EDANS-DABCYL optical interference | shares compounds with proKLK7 act | EDANS-DABCYL substrate fluorescence interference, no enzyme, 4 h; solvent 0%, active enzyme control 100% | activation, % at 7 µM | 80% of 3,200 active | AID 686952;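 active means activation above the all-compound mean plus 3 SD, ignoring values outside control-based bounds, cut at about 4.8% in these data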;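 further: value is the 4 h activation minus the activation read at time zero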
# K7 EDANS ctr: optically interferes with EDANS-DABCYL fluorescence, kallikrein-7 activator counter-screen; shares compounds with proKLK7 act; EDANS-DABCYL peptide fluorescence interference, no enzyme; EC50, µM; 20% of 250 active; AID 720493;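 active means compounds that raise the fluorescence signal in this interference counterscreen, with EC50 at or below 10 µM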;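 further: intact quenched peptide substrate alone read at 355 nm excitation and 520 nm emission; signal is fluorescence gain from T0 to T4 after four hours at room temperature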
# * marks the source's active call; other numbers are inactive results; i = inactive; ? = inconclusive; · = no result shown.
SMILES,T cell modulator,proKLK7 act,MIN6 prolif,Rce1 inh,CR mimetic SO,V-ATPase pHluor,KLK7 act conf,EDANS-DABCYL int,others
CC(NC(=O)c1cc2c(=O)n3ccccc3nc2n(CC2CCCO2)c1=N)c1ccccc1 (stereo unspecified),258,12,-1,·,98,1,·,·,
CCCOc1ccc(/C=C2\SC(N)=NC2=O)cc1OC,254,18*,-1,i,99,4,0,-2,
O=C(O)c1cc(-c2ccc(-c3ccc(F)cc3)o2)nc2ccccc12,296,33*,-4,i,202,-3,65*,76*,
O=C(O)c1cc2ccc(O)cc2oc1=O,·,104*,·,·,·,0,65*,73*,
C=CCc1c(C)nc2cc(-c3ccc(C)cc3)[nH]n2c1=O,381,-4,-5,i,103,-2,·,·,
COCCn1c(C)nnc1SCC(=O)Nc1ccccc1[N+](=O)[O-],320,39*,-2,i,116,2,0,0,
COc1ccc(C2Nc3ccccc3C(=O)N2Cc2ccco2)cc1COc1ccccc1F (stereo unspecified),351,-17,-3,i,83,1,·,·,
Cc1ccc2c(c1)COc1c3ccc(C(=O)N[C@@H](C)CO)cc3nn1-2,i,14*,-3,i,95,4,7,4,
CC1(C(=O)NCc2cccc3ccccc23)CCN1C(=O)Cc1ccc(-c2ccccc2)cc1 (stereo unspecified),·,0,·,·,·,·,·,·,
COC(=O)[C@]12C[C@H](CC(=O)NCc3ccc(OC)c(OC)c3)C(=O)N(Cc3ccco3)C1=C[C@H](C1CCCC1)O[C@@H]2C,·,0,·,·,·,·,·,·,
CN(C)CCCNc1oc(-c2ccccc2)nc1C#N,295,13,-1,?,116,0,·,·,
COC(=O)c1cccc2c1-c1ccccc1/C2=N\NC(N)=O,308,1,-5,i,101,4,·,·,
CN(C)S(=O)(=O)c1cccc(C(=O)N/N=C\c2ccccc2[N+](=O)[O-])c1,·,0,·,·,·,·,·,·,
CCCCNC(=O)C1C(c2ccc(C(F)(F)F)cc2)=Nc2ccccc2N1C(=O)c1ccc2nc(C)[nH]c2c1 (stereo unspecified),·,92*,·,·,·,·,-142,-108,
O=S(=O)(c1ccccc1F)N1CCN(Cc2cc3c(cc2Br)OCCO3)CC1,275,0,-8,·,132,-5,·,·,
CN(C(=O)C1CCOC1)c1nnc(-c2ccccn2)s1 (stereo unspecified),212,41*,-1,i,92,2,50*,48*,
COc1cccc(Nc2nc3cc(OC)ccc3cc2C#N)c1,420,29*,-3,i,112,5,56*,61*,
CCOc1ccc2cc(S(=O)(=O)N3CCCCC3)ccc2c1,608,0,0,i,81,-1,·,·,
Cc1cc(=O)oc2cc(NS(=O)(=O)c3ccccc3)ccc12,375,67*,-1,i,107,1,76*,76*,
CCOc1cc(C(=O)Nc2ccc3c(c2)OCO3)ccc1OCCOc1ccccc1Cl,200,0,1,i,96,1,·,·,
O=C(CN1CCN(c2nc(-c3ccccc3)cs2)CC1)Nc1ccc(F)cc1F,·,0,·,·,·,·,·,·,
Cn1c(C(=O)N2COCC2(C)C)cc2c(=O)n3ccccc3nc21,291,48*,-3,?,97,6,74*,70*,
COc1ccc(-c2cc(=O)oc3c(C)c(O)c(CN(C)C)cc23)cc1,442,14*,6,i,105,2,-5,-7,
N=c1c(C(=O)NC2CCCC2)cc2c(=O)n3ccccc3nc2n1CC1CCCO1 (stereo unspecified),214,105*,-2,i,109,-41,33*,25*,K7 EDANS ctr=>69

# Bioassay records (PubChem)
